In ChEMBL document CHEMBL1136847, “Syntheses and potential anti-prostate cancer activities of ionone-based chalcones” (Bioorg Med Chem Lett, 2009) one finds IC50 and Activity data, which are given here for 43 compounds.

Structures are written as SMILES. Calls of active or inactive are those of the source. No cut-off for these calls is given here. Where only a bound is given, the exact number is not on record here.

One test has as its system PC-3. Briefly: Cytotoxicity against androgen-independent human PC3 cells after 72 hrs by MTT assay. Type of test: functional, cell-based. To be noted: for IC50: PC-3, 72 h. The procedure, abridged:
(§1)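 Cells seeded at 6000–7000 per well in RPMI 1640 with 10% FBS, penicillin and streptomycin, left overnight, then exposed to a range of concentrations from DMSO stock (final DMSO 0.5%) for 72 h. MTT added for a further 2 h and formazan from viable cells read. IC50 taken from survival curves, 50% inhibition relative to 0.5% DMSO control; top concentration 150 µM.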

A further test deals with LNCaP. Put plainly: Cytotoxicity against androgen-dependent human LNCAP cells with T877A AR mutant after 72 hrs by MTT assay. Type of test: functional, cell-based. The procedure, abridged:
as §1
(In general: Formazan colour is commonly taken as a measure of viable cells.)

A further test deals with CWR22R. Briefly: Cytotoxicity against human 22Rv1 cells with H874Y AR mutant after 72 hrs by MTT assay. The test is classed as functional, cell-based. To be noted: 22Rv1, 72 h. The procedure, abridged:
as §1

A short description of test [1]: Cytotoxicity against androgen-independent human C4-2B cells with T877A mutant after 72 hrs by MTT assay. The test is classed as functional, cell-based. To be noted: LNCaP C4-2B. Summed up:
as §1

Test [2] is described as follows: Cytotoxicity against androgen-dependent human MDA PCa 2b cells with T877A/L701H AR mutant after 72 hrs by MTT assay. Type of test: functional, cell-based. The procedure, abridged:
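Seeded at 6000–7000 cells per well in BRFF-HPC1 medium with 20% FBS, incubated overnight, then treated with serial concentrations diluted from DMSO stock (final DMSO 0.5%) for 72 h. Viability by MTT, 2 h with reagent, formazan measured. IC50 from survival curves as 50% inhibition versus 0.5% DMSO vehicle; maximum concentration tested 150 µM.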

Test [3] in a line: Cytotoxicity against human RWPE1 cells after 72 hrs by MTT assay. Type of test: cell-based. To be noted: RWPE-1, 72 h. Summed up:
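Non-tumorigenic prostate epithelial line plated at 6000–7000 cells per well in keratinocyte serum-free medium with 0.05 mg/mL bovine pituitary extract and 5 ng/mL EGF; overnight attachment, then compounds at various concentrations in 0.5% final DMSO for 72 h. MTT 2 h, formazan read; IC50 from survival curves versus DMSO control.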

The IC50 is the concentration that inhibits the measured activity by half. Higher therefore signals a need for much substance. For `CC1=C(/C=C/C(=O)/C=C/c2ccc(C(F)(F)F)cc2)C(C)(C)CCC1`, the IC50 was 12 µM in the test with PC-3 and 9.1 µM with LNCaP.

On to `CC1=C(/C=C/C(=O)/C=C/c2ccc(O)c([N+](=O)[O-])c2)C(C)(C)CCC1`, for which the IC50 in the test on PC-3 was more than 50 µM; in the test with LNCaP it was 26.8 µM.

As to `CC1=C(/C=C/C(=O)/C=C/c2ccc(C(F)(F)F)cc2F)C(C)(C)CCC1O` (centres undefined), the results for the IC50 with PC-3, in the test on LNCaP and in the test on CWR22R were 4.6 µM, 2.6 µM and 3.8 µM, respectively.

With `CC1=CCCC(C)(C)C1/C=C/C(=O)/C=C/c1cccc(C(F)(F)F)c1` (centres undefined), the 50% inhibitory concentration (IC50) is 5.2 µM with PC-3; 4.4 µM in test [1]; 1 µM in the test with LNCaP; 4.4 µM in test [2]; 2.9 µM with CWR22R.

For `CC1=C(/C=C/C(=O)/C=C/c2cccc(C(F)(F)F)c2)C(C)(C)CCC1`, the IC50 in the test with PC-3 is 7.7 µM; in the test on LNCaP it was 2.8 µM.

On to `COc1ccc(/C=C/C(=O)/C=C/C2=C(C)CCCC2(C)C)cc1O`, for which the figures for the IC50 with PC-3 and with LNCaP were 37.4 µM and 9.9 µM, respectively.

Regarding `CC1=CCCC(C)(C)C1/C=C/C(=O)/C=C/c1cc(C(F)(F)F)ccc1F` (centres undefined), the IC50 was 3.1 µM with PC-3; 4.7 µM in test [1]; 1.7 µM in the test on LNCaP; 3 µM in test [2]; 3.5 µM with CWR22R.

Consider `COc1cccc(/C=C/C(=O)/C=C/C2=C(C)C(O)CCC2(C)C)c1` (centres undefined), for which the IC50 is 6.5 µM with PC-3 and 4.9 µM with LNCaP.

In the case of `CC1=C(/C=C/C(=O)/C=C/c2cccc([N+](=O)[O-])c2)C(C)(C)CCC1`, the IC50 was 10 µM in the test with PC-3 and 2.7 µM in the test on LNCaP.

Take `CC1=C(/C=C/C(=O)/C=C/c2ccccc2F)C(C)(C)CCC1O` (centres undefined): the IC50 was 10.4 µM with PC-3, 2.9 µM in the test with LNCaP and 3.3 µM in the test with CWR22R.

Consider `CC1=C(/C=C/C(=O)/C=C/c2ccccc2C(F)(F)F)C(C)(C)CCC1O` (centres undefined), for which the IC50 is 3.7 µM in the test on PC-3, 2.9 µM in the test on LNCaP, 2.9 µM in test [2] and 2.3 µM in the test with CWR22R.

Consider `CC1=C(/C=C/C(=O)/C=C/c2ccc(-c3ccccc3)cc2)C(C)(C)CCC1`, for which the IC50 was determined as 47.8 µM with PC-3 and 14.8 µM in the test with LNCaP.

As to `CC1=CCCC(C)(C)C1/C=C/C(=O)/C=C/c1ccccc1C(F)(F)F` (centres undefined), the IC50 with PC-3 is 19 µM; in test [1], 11.7 µM; with LNCaP, 22.6 µM; with CWR22R it was 18.4 µM.

Regarding `CC1=C(/C=C/C(=O)/C=C/c2cc(F)cc(C(F)(F)F)c2)C(C)(C)CCC1O` (centres undefined), the IC50 in the test with PC-3 worked out at 3 µM; in the test with LNCaP it was 1.1 µM; in the test on CWR22R, 2.4 µM.

Regarding `CC1=CCCC(C)(C)C1/C=C/C(=O)/C=C/c1ccc(C(F)(F)F)cc1` (centres undefined), the 50% inhibitory concentration (IC50) is 7.9 µM in the test on PC-3; 5.2 µM in test [1]; 4.7 µM in the test with LNCaP; 7 µM in test [2]; 3.3 µM with CWR22R.

Take `CC1=C(/C=C/C(=O)/C=C/c2ccc([N+](=O)[O-])cc2)C(C)(C)CCC1O` (centres undefined): the figures for the IC50 in the test on PC-3, in the test on LNCaP and in the test with CWR22R were 15 µM, 4.2 µM and 4.1 µM, respectively.

As to `CC1=C(/C=C/C(=O)/C=C/c2cccc(C)c2)C(C)(C)CCC1O` (centres undefined), the IC50 in the test with PC-3 is 6.2 µM; in the test on LNCaP it was 4.1 µM; in test [2], 19 µM; in the test with CWR22R it was 4.4 µM.

As to `CC(=O)/C=C/C1C(C)=CCCC1(C)C` (stereo not drawn) [ALPHA-IONONE], in the test with PC-3, the result was inactive. The compound also registered a half-inhibitory concentration (IC50) in the test on LNCaP of 151 µM.

Take `CC1=C(/C=C/C(=O)/C=C/c2cccc([N+](=O)[O-])c2)C(C)(C)CCC1O` (centres undefined): the IC50 in the test with PC-3 was 5.8 µM; in test [3], 1.9 µM; in the test with LNCaP it was 2 µM; in test [2], 6 µM; in the test with CWR22R it was 1.9 µM.

In the case of `CC1=C(/C=C/C(=O)/C=C/c2ccc(F)c(C(F)(F)F)c2)C(C)(C)CCC1O` (centres undefined), the half-inhibitory concentration (IC50) was determined as 7.3 µM with PC-3; 7.3 µM in test [1]; 2.2 µM in the test with LNCaP; 10 µM in test [2]; 3.2 µM in the test with CWR22R.

As for `CC1=C(/C=C/C(=O)/C=C/c2cccc(F)c2)C(C)(C)CCC1`, the IC50 is 18.7 µM in the test with PC-3 and 12.9 µM in the test with LNCaP.

Consider `CC1=C(/C=C/C(=O)/C=C/c2cc(C(F)(F)F)ccc2C(F)(F)F)C(C)(C)CCC1O` (centres undefined), for which the IC50 in the test with PC-3 is 1.9 µM; in the test with LNCaP, 3.2 µM; in test [2] it was 4 µM.

On to `CC1=C(/C=C/C(=O)/C=C/c2ccc(C(F)(F)F)cc2)C(C)(C)CCC1O` (centres undefined), for which the concentration for half-maximal inhibition (IC50) was found to be 10.2 µM with PC-3, 3 µM in the test on LNCaP, 9.3 µM in test [2] and 3.2 µM in the test with CWR22R.

For the compound `CC1=C(/C=C/C(=O)/C=C/c2ccccc2F)C(C)(C)CCC1`, the IC50 in the test with PC-3 is 22.1 µM; in the test on LNCaP, 10.7 µM.

As to `CC1=C(/C=C/C(=O)/C=C/c2ccccc2)C(C)(C)CCC1O` (centres undefined), the IC50 was 15.5 µM with PC-3; 1.8 µM in test [1]; 5.8 µM with LNCaP; 12.6 µM in test [2]; 8 µM with CWR22R.

On to `CC1=C(/C=C/C(=O)/C=C/c2ccc(F)cc2)C(C)(C)CCC1`, for which the IC50 was found to be 25.8 µM in the test with PC-3 and 7.3 µM in the test with LNCaP.

For `CC1=C(/C=C/C(=O)/C=C/c2cc(C(F)(F)F)cc(C(F)(F)F)c2)C(C)(C)CCC1O` (centres undefined), the IC50 turned out to be 7 µM with PC-3, 2.1 µM with LNCaP, 3.5 µM in test [2] and 2.2 µM in the test with CWR22R.

`CC1=CCCC(C)(C)C1/C=C/C(=O)/C=C/c1cccc(C)c1` (centres undefined): the IC50 amounted to 5.9 µM in the test with PC-3, 6.2 µM in test [1], 12.2 µM with LNCaP and 15.2 µM in the test with CWR22R.

Consider `CCOC(OCC)c1cccc(/C=C/C(=O)/C=C/C2=C(C)C(O)CCC2(C)C)c1` (centres undefined), for which the half-maximal inhibitory concentration (IC50) in the test with PC-3 amounted to 4.7 µM; in the test with LNCaP it was 1.8 µM.

For `COc1cc(/C=C/C(=O)/C=C/C2=C(C)CCCC2(C)C)ccc1O`, the concentration for half-maximal inhibition (IC50) in the test with PC-3 was determined as 21.3 µM; with LNCaP, 9.5 µM.

Take `CC1=C(/C=C/C(=O)/C=C/c2c(F)cccc2C(F)(F)F)C(C)(C)CCC1O` (centres undefined): the results for the IC50 with PC-3, in the test on LNCaP and in the test on CWR22R were 8.8 µM, 4.9 µM and 8.9 µM, respectively.

For the compound `CC1=C(/C=C/C(=O)/C=C/c2cccc(C)c2)C(C)(C)CCC1`, the IC50 with PC-3 stood at 35 µM; in the test on LNCaP, 17.8 µM.

Take `CC1=C(/C=C/C(=O)/C=C/c2cccc(F)c2)C(C)(C)CCC1O` (centres undefined): the figures for the IC50 in the test with PC-3, with LNCaP and with CWR22R were 16 µM, 4.4 µM and 5.6 µM, respectively.

In the case of `CC1=C(/C=C/C(=O)/C=C/c2cccc(C(F)(F)F)c2F)C(C)(C)CCC1O` (centres undefined), the half-maximal inhibitory concentration (IC50) in the test with PC-3 is 2.1 µM; with LNCaP, 1.1 µM.

On to `COc1ccc(/C=C/C(=O)/C=C/C2=C(C)CCCC2(C)C)cc1OC`, for which the figures for the IC50 in the test with PC-3 and in the test on LNCaP were 42 µM and 9.5 µM, respectively.

`CC1=CCCC(C)(C)C1/C=C/C(=O)/C=C/c1cccc([N+](=O)[O-])c1` (centres undefined): the IC50 in the test on PC-3 turned out to be 2.9 µM; in test [1], 4 µM; in the test on LNCaP it was 3.3 µM; in test [2], 5.9 µM; in the test with CWR22R it was 4.7 µM.

Turning to `CC1=C(/C=C/C(=O)/C=C/c2cccc(C#N)c2)C(C)(C)CCC1O` (centres undefined), the IC50 with PC-3 is 7.2 µM; in test [3], 1.9 µM; with LNCaP, 1.8 µM; in the test on CWR22R, 2.2 µM.

Regarding `CCOc1ccc(/C=C/C(=O)/C=C/C2=C(C)CCCC2(C)C)cc1OCC`, the IC50 in the test with PC-3 was more than 50 µM; with LNCaP, 8.2 µM.

Consider `CC1=C(/C=C/C(=O)/C=C/c2cc(C(F)(F)F)ccc2F)C(C)(C)CCC1O` (centres undefined), for which the IC50 is 3.6 µM with PC-3, 1.7 µM in the test with LNCaP and 2 µM with CWR22R.

In the case of `CC1=CCCC(C)(C)C1/C=C/C(=O)/C=C/c1ccccc1F` (centres undefined), the IC50 in the test with PC-3 was 4.8 µM; in test [1] it was 6 µM; with LNCaP, 1.6 µM; in test [2], 8.3 µM; in the test on CWR22R it was 9.4 µM.

On to `CC1=C(/C=C/C(=O)/C=C/c2ccc(F)cc2)C(C)(C)CCC1O` (centres undefined), for which the IC50 in the test on PC-3 amounted to 6.2 µM; in test [1], 4 µM; with LNCaP it was 3.9 µM; in the test with CWR22R, 7.5 µM.

Consider `CC1=C(/C=C/C(=O)/C=C/c2cc([N+](=O)[O-])ccc2Cl)C(C)(C)CCC1`, for which the figures for the IC50 with PC-3 and in the test on LNCaP were 18.9 µM and 4.2 µM, respectively.

As to `CC1=C(/C=C/C(=O)/C=C/c2cc(C(F)(F)F)cc(C(F)(F)F)c2)C(C)(C)CCC1`, the IC50 was determined as 7.2 µM with PC-3 and 8.7 µM with LNCaP.
